Data on 4 compounds can be found in paper PMC5508980 (Molecular nutrition & food research, 2017).

Assay [1] concerns the target T1, recombinant HDAC7 (Homo sapiens, UniProt Q8WUI4).
T1 sequence (Q8WUI4 1-952): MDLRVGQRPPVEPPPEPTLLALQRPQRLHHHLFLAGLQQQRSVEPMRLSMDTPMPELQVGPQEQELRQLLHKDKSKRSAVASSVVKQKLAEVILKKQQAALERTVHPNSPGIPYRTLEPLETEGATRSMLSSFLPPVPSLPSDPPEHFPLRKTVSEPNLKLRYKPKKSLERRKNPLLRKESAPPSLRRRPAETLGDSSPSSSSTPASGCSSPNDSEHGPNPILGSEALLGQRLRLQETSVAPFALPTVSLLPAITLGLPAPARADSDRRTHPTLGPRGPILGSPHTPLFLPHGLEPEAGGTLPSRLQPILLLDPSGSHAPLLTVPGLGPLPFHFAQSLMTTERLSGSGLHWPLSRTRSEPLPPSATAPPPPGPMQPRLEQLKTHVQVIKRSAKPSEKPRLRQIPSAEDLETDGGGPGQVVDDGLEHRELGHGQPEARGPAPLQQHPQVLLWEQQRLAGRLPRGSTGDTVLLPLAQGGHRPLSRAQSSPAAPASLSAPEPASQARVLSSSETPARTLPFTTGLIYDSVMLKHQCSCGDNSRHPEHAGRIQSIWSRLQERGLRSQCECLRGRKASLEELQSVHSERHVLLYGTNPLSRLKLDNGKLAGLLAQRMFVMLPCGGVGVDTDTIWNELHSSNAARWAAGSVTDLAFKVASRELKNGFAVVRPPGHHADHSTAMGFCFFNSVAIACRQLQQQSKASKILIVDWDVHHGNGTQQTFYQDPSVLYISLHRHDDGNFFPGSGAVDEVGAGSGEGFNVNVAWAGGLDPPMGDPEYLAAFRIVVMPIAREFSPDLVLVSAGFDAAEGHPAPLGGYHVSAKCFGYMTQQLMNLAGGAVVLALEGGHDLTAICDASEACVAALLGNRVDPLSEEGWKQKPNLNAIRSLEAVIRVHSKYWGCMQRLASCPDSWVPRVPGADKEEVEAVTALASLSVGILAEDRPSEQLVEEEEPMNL
The assay is described as follows: Recombinant HDAC activity assay. The class given is biochemical. Particulars: recombinant protein incubated with 50 µM compound, 2 hrs.

The target in assay [2] is T2, recombinant HDAC6 (Homo sapiens, UniProt Q9UBN7).
T2 sequence (Q9UBN7 1-1215): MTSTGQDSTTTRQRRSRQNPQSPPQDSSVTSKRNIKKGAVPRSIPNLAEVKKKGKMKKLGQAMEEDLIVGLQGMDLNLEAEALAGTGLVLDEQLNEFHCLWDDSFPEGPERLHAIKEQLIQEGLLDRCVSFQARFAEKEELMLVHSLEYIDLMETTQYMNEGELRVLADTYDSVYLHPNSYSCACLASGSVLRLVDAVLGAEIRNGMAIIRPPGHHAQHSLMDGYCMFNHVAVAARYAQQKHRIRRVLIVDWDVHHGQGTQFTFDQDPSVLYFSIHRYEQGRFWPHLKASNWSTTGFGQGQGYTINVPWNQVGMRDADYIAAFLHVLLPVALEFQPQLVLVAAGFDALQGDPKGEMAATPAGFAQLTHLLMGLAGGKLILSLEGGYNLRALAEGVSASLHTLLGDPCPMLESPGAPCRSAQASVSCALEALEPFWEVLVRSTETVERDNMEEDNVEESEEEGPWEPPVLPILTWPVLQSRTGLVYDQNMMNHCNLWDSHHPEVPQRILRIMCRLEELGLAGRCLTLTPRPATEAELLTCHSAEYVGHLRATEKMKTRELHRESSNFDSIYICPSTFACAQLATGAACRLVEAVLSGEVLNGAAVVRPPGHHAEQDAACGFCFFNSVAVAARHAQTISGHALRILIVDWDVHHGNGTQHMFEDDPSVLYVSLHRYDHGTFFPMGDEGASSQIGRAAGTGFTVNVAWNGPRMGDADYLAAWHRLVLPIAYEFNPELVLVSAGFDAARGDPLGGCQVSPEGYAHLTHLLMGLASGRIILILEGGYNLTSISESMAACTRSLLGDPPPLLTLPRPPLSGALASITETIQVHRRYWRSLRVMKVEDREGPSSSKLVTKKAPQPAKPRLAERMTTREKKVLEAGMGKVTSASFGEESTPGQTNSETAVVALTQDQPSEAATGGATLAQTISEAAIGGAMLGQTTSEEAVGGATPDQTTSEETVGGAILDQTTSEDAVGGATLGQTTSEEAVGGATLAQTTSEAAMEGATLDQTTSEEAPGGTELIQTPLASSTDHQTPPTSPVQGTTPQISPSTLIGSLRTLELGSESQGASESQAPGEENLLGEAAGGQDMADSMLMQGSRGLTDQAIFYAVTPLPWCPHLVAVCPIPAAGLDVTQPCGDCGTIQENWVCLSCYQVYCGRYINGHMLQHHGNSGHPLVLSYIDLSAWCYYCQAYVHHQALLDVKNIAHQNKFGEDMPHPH
The assay can be described thus: Recombinant HDAC activity assay. Particulars: 2 h, read-out: % HDAC activity, Class IIb HDACs, 6. The format is biochemical.

The subject of assay [3] is Class IIb HDAC. The assay is described as follows: HDAC activity assay, class IIb substrate, bovine heart tissue lysate. The format is biochemical. Particulars: 2 hours treatment. An outline of the steps: (§1)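 Bovine heart lysate prepared in PBS pH 7.4 with 0.5% Triton X-100, 300 mM NaCl and protease/phosphatase inhibitors, then clarified; 30 µg protein/well in PBS. Test compound at semi-log increasing concentrations for 2 h, then class-specific AMC-acyl-lysine substrate (1 mM DMSO stock) for 2 h at 37 °C.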

The target in assay [4] is recombinant HDAC1 (Homo sapiens, UniProt Q13547). The assay is described as follows: Recombinant HDAC activity assay. The format is biochemical. Particulars: 2 h, read-out: % HDAC activity, Class I HDACs, 1.
Sequence of recombinant HDAC1 (Q13547 whole entry): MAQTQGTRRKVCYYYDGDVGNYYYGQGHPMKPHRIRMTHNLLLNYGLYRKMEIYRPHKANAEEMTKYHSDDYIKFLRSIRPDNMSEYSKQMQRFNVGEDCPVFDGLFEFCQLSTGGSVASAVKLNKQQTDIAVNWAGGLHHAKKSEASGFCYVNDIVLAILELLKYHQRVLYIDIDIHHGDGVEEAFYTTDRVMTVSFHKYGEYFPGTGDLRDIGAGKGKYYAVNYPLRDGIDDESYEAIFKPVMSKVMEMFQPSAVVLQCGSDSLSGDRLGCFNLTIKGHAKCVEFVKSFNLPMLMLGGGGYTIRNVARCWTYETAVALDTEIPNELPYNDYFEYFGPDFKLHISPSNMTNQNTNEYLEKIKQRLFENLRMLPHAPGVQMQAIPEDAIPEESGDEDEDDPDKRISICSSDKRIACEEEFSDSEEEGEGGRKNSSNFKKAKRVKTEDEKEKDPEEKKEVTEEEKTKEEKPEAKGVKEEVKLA
The subject of assay [5] is HDAC activity in bovine cardiac tissue. The assay can be described thus: Natural product library screen with class-selective HDAC substrates. The format is biochemical. Particulars: 2 hours treatment. Summed up:
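The screen covered 131 natural compounds against bovine cardiac tissue lysate at 30 µg protein/well in PBS (pH 7.4 lysis buffer with Triton X-100 and NaCl). Test compound for 2 h, then separate class I, IIa or IIb fluorogenic acyl-lysine-AMC substrates for 2 h at 37 °C. Developer (Triton X-100, 3 µM TSA, 0.75 mg/ml trypsin) for 20 min; fluorescence read at 360/460 nm.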

The target in assay [6] is recombinant HDAC3 (Homo sapiens, UniProt O15379). The assay can be described thus: Recombinant HDAC activity assay. The format is biochemical. Particulars: 2 h, read-out: % HDAC activity, Class I HDACs, 3.
Sequence of recombinant HDAC3 (O15379 whole entry): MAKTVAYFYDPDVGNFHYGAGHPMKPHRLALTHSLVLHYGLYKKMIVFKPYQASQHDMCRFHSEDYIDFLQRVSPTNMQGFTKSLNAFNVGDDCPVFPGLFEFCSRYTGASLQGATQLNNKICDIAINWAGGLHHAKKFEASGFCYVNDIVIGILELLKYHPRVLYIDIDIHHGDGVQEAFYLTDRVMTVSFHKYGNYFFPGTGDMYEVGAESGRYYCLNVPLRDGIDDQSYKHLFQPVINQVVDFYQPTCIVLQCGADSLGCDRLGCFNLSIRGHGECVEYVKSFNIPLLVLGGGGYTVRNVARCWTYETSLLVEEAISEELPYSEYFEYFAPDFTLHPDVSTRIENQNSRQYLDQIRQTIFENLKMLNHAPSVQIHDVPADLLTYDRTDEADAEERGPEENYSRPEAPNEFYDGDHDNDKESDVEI
Sequence of recombinant HDAC3 (Q9Y618 395-489 partner limits assumed): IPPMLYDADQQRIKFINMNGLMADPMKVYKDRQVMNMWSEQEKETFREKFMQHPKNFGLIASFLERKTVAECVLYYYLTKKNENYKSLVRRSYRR
Assay [7] addresses recombinant HDAC5 (Homo sapiens, UniProt Q9UQL6). The assay can be described thus: Recombinant HDAC activity assay. The format is biochemical. The following applies: 2 h, read-out: % HDAC activity, Class IIa HDACs, 5.
For assay [8], the target named is recombinant HDAC4 (Homo sapiens, UniProt P56524). The assay can be described thus: Recombinant HDAC activity assay. The format is biochemical. Particulars: 2 h, read-out: % HDAC activity, Class IIa HDACs, 4.
Sequence of recombinant HDAC4 (P56524 whole entry): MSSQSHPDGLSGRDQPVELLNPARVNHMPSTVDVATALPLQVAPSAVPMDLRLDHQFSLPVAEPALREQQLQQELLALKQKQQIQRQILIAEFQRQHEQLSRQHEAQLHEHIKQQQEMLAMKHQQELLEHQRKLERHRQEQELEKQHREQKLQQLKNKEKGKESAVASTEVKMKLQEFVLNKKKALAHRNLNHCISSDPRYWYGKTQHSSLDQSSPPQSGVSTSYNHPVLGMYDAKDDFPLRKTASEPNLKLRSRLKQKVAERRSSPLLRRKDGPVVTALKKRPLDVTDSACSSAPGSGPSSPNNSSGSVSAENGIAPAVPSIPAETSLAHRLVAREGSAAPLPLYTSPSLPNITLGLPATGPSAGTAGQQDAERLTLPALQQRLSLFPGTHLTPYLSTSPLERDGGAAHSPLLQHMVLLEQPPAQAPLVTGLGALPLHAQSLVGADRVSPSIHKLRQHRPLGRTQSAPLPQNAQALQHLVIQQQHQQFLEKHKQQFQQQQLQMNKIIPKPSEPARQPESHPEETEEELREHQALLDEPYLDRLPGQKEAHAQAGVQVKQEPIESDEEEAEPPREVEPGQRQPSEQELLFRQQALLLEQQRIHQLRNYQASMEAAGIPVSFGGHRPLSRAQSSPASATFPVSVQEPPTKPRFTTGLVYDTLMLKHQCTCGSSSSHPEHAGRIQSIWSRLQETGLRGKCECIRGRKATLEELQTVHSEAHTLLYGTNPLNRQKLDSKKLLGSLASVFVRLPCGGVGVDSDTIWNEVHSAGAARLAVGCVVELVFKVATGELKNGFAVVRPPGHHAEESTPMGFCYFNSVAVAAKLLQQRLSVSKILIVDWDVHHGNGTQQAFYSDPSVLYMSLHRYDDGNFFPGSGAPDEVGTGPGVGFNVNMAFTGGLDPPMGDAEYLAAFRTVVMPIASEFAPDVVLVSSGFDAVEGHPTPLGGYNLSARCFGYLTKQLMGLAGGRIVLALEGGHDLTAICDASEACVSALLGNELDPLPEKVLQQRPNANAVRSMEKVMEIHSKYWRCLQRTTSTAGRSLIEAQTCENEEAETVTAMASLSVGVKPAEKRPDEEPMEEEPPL
The test system of assay [9] is H9c2 cells. The assay can be described thus: Acetyl-H3K9/14 immunoblot of whole cell extract. The format is cell-based, rat. Particulars: H9c2 myocytes, 50 µM, 2 hours. Summed up:
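H9c2 cells were grown in DMEM with 10% FBS and treated at 90% confluence for 2 h with test compound or DMSO, with TSA as positive control. Washed in ice-cold PBS, lysed in PBS pH 7.4 with 0.5% Triton X-100 and 300 mM NaCl plus inhibitors, sonicated and clarified. SDS-PAGE, nitrocellulose, acetyl-H3K9/14 and total H3 antibodies, chemiluminescence; densitometry; ANOVA with Tukey.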
(In western blotting, separated proteins are transferred to a membrane and probed.)

Assay [10] deals with T3, recombinant HDAC10 (Homo sapiens, UniProt Q969S8).
T3 sequence (Q969S8 1-669): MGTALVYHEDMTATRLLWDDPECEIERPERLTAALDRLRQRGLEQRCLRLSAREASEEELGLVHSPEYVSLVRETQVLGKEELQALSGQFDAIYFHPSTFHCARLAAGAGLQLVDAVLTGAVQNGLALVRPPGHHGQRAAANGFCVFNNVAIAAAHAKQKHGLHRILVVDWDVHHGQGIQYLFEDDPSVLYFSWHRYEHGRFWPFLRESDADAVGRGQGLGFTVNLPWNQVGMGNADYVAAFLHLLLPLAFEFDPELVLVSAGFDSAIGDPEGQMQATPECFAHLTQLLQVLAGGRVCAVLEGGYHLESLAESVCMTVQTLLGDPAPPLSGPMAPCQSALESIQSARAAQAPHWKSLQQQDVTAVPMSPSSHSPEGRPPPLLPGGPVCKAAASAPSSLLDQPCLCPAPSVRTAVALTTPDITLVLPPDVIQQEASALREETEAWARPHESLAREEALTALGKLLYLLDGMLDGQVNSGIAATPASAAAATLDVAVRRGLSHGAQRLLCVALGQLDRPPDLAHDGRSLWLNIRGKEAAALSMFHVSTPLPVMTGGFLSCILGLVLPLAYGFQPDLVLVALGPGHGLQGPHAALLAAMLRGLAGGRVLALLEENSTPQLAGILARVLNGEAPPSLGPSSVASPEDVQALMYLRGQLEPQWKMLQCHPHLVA
The assay can be described thus: Recombinant HDAC activity assay. The following applies: 2 h, read-out: % HDAC activity, Class IIb HDACs, 10. The class given is biochemical.

The target of assay [11] is recombinant HDAC9 (Homo sapiens, UniProt Q9UKV0). The assay is described as follows: Recombinant HDAC activity assay. The format is biochemical. Particulars: 2 h, read-out: % HDAC activity, Class IIa HDACs, 9.
Sequence of recombinant HDAC9 (Q9UKV0 whole entry): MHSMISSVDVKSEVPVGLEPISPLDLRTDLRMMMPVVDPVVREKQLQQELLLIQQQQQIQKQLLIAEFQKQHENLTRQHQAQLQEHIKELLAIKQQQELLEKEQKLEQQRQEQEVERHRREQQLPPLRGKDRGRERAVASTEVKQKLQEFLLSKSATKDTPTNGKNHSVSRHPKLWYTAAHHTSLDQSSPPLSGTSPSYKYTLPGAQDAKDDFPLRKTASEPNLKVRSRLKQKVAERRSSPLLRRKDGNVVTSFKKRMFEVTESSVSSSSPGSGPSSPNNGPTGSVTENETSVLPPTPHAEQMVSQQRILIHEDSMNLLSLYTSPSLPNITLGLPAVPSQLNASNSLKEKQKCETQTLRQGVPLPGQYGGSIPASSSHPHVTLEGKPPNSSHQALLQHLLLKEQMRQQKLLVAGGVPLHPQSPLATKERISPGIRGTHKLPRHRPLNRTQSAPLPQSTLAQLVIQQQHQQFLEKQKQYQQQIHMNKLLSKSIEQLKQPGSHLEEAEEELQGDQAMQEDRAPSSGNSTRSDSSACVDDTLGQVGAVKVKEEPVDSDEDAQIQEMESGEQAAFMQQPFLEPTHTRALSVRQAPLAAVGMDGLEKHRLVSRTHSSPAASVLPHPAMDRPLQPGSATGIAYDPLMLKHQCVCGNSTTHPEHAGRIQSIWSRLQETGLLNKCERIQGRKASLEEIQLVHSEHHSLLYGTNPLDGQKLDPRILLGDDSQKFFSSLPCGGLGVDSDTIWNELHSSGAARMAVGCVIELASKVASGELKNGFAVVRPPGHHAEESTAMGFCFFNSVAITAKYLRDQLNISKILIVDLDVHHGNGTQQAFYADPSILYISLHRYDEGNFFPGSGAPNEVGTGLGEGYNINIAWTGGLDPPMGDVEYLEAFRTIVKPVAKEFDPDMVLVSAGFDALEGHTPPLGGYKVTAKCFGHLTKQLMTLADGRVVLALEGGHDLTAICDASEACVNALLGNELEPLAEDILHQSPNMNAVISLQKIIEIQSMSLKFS
The target of assay [12] is T4, recombinant HDAC8 (Homo sapiens, UniProt Q9BY41).
T4 sequence (Q9BY41 1-377): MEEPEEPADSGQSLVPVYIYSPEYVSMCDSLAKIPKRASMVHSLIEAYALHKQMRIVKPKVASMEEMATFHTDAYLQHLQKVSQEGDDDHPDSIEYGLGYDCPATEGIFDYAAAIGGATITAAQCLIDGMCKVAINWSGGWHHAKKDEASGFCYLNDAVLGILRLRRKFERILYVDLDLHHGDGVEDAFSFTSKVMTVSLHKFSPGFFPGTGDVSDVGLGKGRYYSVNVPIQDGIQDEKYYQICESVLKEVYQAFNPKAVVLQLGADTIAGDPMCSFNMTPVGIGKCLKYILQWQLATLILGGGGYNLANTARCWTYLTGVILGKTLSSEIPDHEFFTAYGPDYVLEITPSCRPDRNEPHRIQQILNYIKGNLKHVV
The assay can be described thus: Recombinant HDAC activity assay. The class given is biochemical. The following applies: 2 h, read-out: % HDAC activity, Class I HDACs, 8.

Assay [13] has as its system Class IIa HDAC. The assay is described as follows: HDAC activity assay, class IIa substrate, bovine heart tissue lysate. The format is biochemical. The following applies: 2 hours treatment. An outline of the steps: as §1

Sequence of recombinant HDAC5 (Q9UQL6 whole entry): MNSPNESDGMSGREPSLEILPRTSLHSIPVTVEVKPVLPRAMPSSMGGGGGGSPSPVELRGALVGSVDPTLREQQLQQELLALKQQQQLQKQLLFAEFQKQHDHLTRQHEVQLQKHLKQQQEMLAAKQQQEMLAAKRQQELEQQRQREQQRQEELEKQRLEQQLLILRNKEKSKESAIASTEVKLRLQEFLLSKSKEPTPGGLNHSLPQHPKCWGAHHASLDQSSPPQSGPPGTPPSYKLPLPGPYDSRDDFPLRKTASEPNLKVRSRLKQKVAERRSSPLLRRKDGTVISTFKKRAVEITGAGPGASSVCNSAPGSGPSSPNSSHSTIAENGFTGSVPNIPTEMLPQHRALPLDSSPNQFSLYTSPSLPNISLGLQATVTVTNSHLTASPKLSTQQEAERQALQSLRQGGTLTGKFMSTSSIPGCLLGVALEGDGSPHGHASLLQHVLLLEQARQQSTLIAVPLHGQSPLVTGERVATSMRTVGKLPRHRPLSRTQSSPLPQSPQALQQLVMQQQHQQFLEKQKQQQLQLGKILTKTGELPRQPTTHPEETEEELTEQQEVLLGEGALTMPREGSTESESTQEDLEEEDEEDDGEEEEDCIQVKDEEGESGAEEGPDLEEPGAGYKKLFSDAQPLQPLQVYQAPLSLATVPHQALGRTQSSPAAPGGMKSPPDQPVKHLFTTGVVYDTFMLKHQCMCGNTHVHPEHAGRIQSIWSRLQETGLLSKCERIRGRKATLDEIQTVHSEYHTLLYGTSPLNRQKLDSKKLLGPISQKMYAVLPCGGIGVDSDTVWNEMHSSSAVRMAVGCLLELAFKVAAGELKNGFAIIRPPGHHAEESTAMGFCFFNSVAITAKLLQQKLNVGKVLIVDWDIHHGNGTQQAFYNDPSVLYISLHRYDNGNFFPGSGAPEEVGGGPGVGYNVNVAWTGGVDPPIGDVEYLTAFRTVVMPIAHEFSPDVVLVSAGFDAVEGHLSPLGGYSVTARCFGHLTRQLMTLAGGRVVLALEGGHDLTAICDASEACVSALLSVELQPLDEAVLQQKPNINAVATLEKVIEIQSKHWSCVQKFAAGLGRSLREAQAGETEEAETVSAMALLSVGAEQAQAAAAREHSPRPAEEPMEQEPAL

For `Oc1cc2c(cc1O)[C@@H]1c3ccc(O)c(O)c3OC[C@]1(O)C2` [Hematoxylin], the “% HDAC activity, Class IIa HDACs, 7” value in assay [1] was “-”. In addition, the remaining activity at 50 µM in assay [2] turned out to be 81.8%. Also, the “class IIb HDAC activity, effect in words” value in assay [3] is “targeted class IIb HDACs for inhibition”.

On to `O=c1c(O)c(-c2ccc(O)c(O)c2)oc2cc(O)cc(O)c12` [Quercetin dihydrate], for which the remaining activity at 50 µM in [4] came out at 72.7%; in [6], 63.6%; in assay [7], 78.2%; in assay [8], 89.8%; in [10], 68%; in [11] it was 70.8%. Further, in [12], the remaining activity at 50 µM worked out at 64%. The “catalytic HDAC activity across class I, IIa and IIb substrates, effect in words” value in assay [5] is listed as “dose-dependent pan-HDAC inhibition”. In addition, the “% HDAC activity, Class IIa HDACs, 7” value in assay [1] is recorded as “-”. The “acetylation of histone 3 on lysine 9/14 (Ac-H3 K9/14) via immunoblot” value in assay [9] was “increased”.

For `CN1CCc2c(c3ccccc3n2Cc2ccc(C(=O)NO)cc2)C1` [TubA, Tubastatin A, reference compound], the “class IIb HDAC activity, effect in words” value in assay [3] is listed as “only inhibited class IIb HDAC activity”.

As to DPAH, in assay [13], the “class IIa HDAC activity, effect in words” value is on record as “only inhibited class IIa HDAC activity”.
